Measurements as given in paper PMC4242840 (The Journal of Cell Biology, 2014).
Numbering of substitutions follows the chain as printed. Names and notes keep the numbering of the source. “Also recorded” adds a separate entry of the source.

Columns and labels:
[1] = target: T1, HIS6-TEV-Rsa4 full-length (S. cerevisiae, UniProt P25382 1-515); test: pull-down
T1 sequence: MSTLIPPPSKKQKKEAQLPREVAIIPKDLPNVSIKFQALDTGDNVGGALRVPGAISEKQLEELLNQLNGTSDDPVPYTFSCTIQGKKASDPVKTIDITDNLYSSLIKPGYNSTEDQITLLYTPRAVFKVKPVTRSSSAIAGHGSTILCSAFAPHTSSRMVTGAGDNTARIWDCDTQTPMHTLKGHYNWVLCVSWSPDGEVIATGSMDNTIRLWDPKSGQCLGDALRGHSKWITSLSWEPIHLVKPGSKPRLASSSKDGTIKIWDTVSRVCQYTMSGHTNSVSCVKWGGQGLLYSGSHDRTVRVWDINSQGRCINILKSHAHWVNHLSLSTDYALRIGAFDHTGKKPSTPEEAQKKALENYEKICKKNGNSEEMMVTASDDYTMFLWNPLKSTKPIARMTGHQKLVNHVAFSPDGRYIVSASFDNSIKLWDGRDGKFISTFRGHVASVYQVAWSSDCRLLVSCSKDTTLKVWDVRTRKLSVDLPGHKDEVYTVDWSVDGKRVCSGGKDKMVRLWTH

[2] = tested on: 25S rRNA helices H89, H90, H42; test: UV cross-linking and analysis of cDNA; type: binding, Saccharomyces cerevisiae; details: in vivo UV cross-linking, % of hits
Method in brief: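 Yeast culture was UV-irradiated to cross-link protein to RNA, then lysed with zirconia beads. Nsa2-His-TEV-ProtA was bound to IgG-Sepharose and eluted with TEV. The eluate was RNase-treated and denatured, and Nsa2 was repurified on Ni-NTA under denaturing conditions. Cross-linked RNA was ligated to 3′ and 5′ DNA linkers and sequenced; hits were mapped to rRNA helices.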

pre-60S particles [3] = test: association with pre-60S particles; type: cell-based, Saccharomyces cerevisiae; details: for association with pre-60S particles: 10–50% sucrose gradient, anti-ProtA Western blot
Method in brief: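 Wild-type yeast expressed plasmid-borne NSA2-FTpA or nsa2 Y90A-FTpA. Cells were treated with cycloheximide for 15 min and lysed with glass beads. Whole-cell lysates were fractionated on 10–50% sucrose gradients (16 h, 27,000 rpm, 0.4 ml fractions), and fractions were probed by Western blot with anti-ProtA to detect tagged Nsa2.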

[4] = tested on: 60S subunit production / pre-60S composition; test: pulse-chase labeling with affinity purification of Rpl25; type: cell-based, Saccharomyces cerevisiae
Method in brief: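 Strain DS1-2b carried an amber-suppressor tRNA/synthetase plasmid and a GAL plasmid co-expressing 2×HA-TAG-Rpl25-FTpA with wild-type or Y90A Nsa2. After 60 min galactose induction, O-methyl-tyrosine was added as a 7 min pulse, followed by a 20 min chase with tetracycline and glucose. Rpl25 was TAP-purified, run on SDS-PAGE with Coomassie staining, and bands were identified by mass spectrometry.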

wild-type yeast growth = test: dominant-negative phenotype upon GAL overexpression in wild-type yeast; type: cell-based, Saccharomyces cerevisiae; details: GAL promoter, galactose medium, 30°C, 2 or 3 d
[5] = tested on: Nsa2 shuffle strain (nsa2Δ); test: complementation of nsa2Δ; type: cell-based, Saccharomyces cerevisiae; details: SDC+FOA, 30°C, 2 or 3 d
[6] = tested on: 60S subunit formation and nuclear export; test: 60S biogenesis/export upon overexpression; type: cell-based, Saccharomyces cerevisiae; details: galactose-containing medium, 6 h (nsa2) or 8 h (rsa4)
Method in brief: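 Wild-type yeast carried plasmids for the 60S reporter Rpl25-EGFP and mRFP-Nop1, plus 2μ GAL-driven NSA2 alleles. Cells were shifted to galactose medium for 6 h (Nsa2), washed in water and imaged at room temperature (100× oil objective, EGFP/Cy3 filters). For profiles, cells were treated with cycloheximide for 15 min, lysed with glass beads and run on 10–50% sucrose gradients (16 h, 27,000 rpm), recorded at 254 nm.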

HIS6-Rsa4 WD40 domain = target: T2, HIS6-Rsa4 WD40 domain (S. cerevisiae, UniProt P25382 112-515); test: pull-down
T2 sequence: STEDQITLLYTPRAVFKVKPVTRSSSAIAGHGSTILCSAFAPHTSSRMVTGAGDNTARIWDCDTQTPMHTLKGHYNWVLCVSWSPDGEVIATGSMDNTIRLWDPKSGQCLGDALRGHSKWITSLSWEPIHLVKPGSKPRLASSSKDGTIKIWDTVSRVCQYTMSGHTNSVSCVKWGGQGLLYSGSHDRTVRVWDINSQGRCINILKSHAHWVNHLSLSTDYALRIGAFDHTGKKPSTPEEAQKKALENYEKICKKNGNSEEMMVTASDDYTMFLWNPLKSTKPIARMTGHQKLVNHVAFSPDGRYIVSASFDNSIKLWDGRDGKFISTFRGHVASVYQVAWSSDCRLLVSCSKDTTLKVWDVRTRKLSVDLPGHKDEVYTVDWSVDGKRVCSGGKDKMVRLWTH

[7] = target: T3, Rsa4 β-propeller (Rsa4Δ136) (S. cerevisiae, UniProt P25382 137-515); test: ITC
T3 sequence: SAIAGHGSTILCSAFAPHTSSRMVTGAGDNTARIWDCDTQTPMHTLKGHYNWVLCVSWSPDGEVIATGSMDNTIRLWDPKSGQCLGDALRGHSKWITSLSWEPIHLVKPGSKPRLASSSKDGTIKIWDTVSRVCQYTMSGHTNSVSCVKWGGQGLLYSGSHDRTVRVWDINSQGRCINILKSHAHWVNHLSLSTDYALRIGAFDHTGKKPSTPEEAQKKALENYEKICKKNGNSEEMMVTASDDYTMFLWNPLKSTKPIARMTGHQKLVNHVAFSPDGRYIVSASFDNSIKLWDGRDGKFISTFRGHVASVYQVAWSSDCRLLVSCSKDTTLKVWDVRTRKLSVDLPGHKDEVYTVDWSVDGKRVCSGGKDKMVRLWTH

pre-60S particles [8] = test: affinity purification of Rpl5-FTpA constructs; type: cell-based, Saccharomyces cerevisiae; details: Flag-TEV-ProtA bait
Method in brief: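 Rpl5 variants tagged with Flag-TEV-ProtA were purified from a 2-liter yeast culture pellet. Steps: IgG-Sepharose 90 min, TEV elution 120 min, FLAG beads 45 min, FLAG-peptide elution. Eluates were run alongside pre-60S particles purified via Nsa2-FTpA and FTpA-Rsa4, then analysed by SDS-PAGE and Western blot.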

Nsa2 = test: in vitro binding assay of Rsa4 mutants with MBP-Nsa2; parameters: species or system Saccharomyces cerevisiae; details: immobilized MBP-Nsa2, HIS-TEV-Rsa4 mutant in E. coli lysate; SDS-PAGE
Method in brief: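 Bait and prey were expressed in E. coli by IPTG induction for 3 h. MBP-Nsa2 was prepurified on SP Sepharose and bound to amylose resin; HIS-TEV-Rsa4 variants were Ni-NTA-purified. Beads were incubated 45 min with a 5× excess of Rsa4 mixed with MBP-depleted E. coli lysate as competitor. Beads were washed in 20 mM Hepes pH 7.5, 200 mM NaCl, 1 mM DTT and eluted in SDS sample buffer (10 min, 65°C). Eluates were run on 4–12% SDS-PAGE with Coomassie staining.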

[9] = tested on: Rsa4 shuffle strain (rsa4Δ); test: complementation of rsa4Δ; type: cell-based, Saccharomyces cerevisiae; details: SDC+FOA, 30°C, 2 d

B1: MBP-Nsa2 (natural protein)
chain: MPQNDYIERHIKQHGKRLDHEERKRKREARESHKISERAQKLTGWKGKQFAKKRYAEKVSMRKKIKAHEQSKVKGSSKPLDTDGDALPTYLLDREQNNTAKAISSSIKQKRLEKADKFSVPLPKVRGISEEEMFKVIKTGKSRSKSWKRMITKHTFVGEGFTRRPVKMERIIRPSALRQKKANVTHPELGVTVFLPILAVKKNPQSPMYTQLGVLTKGTIIEVNVSELGMVTAGGKVVWGKYAQVTNEPDRDGCVNAVLLV
B1: binds [1].

B2: Nsa2-His6-TEV-ProtA: Nsa2 tagged with His6-TEV-ProtA used for CRAC (protein, UniProt P40078 1-261, looked up)
Ribosome biogenesis protein …: B1 chain
modifications: His6-TEV-ProtA tag
B2 was tested, and the “CRAC hits on H42” value ([2]; rRNA helix H42) was 15%, the “CRAC hits on H89” value ([2]; rRNA helix H89) was 60% and the “CRAC hits on H90” value ([2]; rRNA helix H90) was 25%.

B3: nsa2 Y90A: Nsa2 with tyrosine 90 mutated to alanine (protein)
chain: B1 chain with Y90A
modifications: left off: MBP, N-terminal, kept
With B3 the “association with pre-60S particles” value (pre-60S particles [3]) was “still associated with pre-60S particles; also recorded: efficiently assembled into preribosomes”, the “replacement of endogenous Nsa2 in preribosomes” value (pre-60S particles [3]; upon overexpression) was “replacement of endogenous Nsa2 within the preribosomes” and the “60S production in pulse-chase” value ([4]; 60-min galactose induction, 7 min Ome-Tyr pulse, 20 min chase) was “arrests 60S biogenesis”. The “enrichment of methyl-transferases Spb1 and Nop2” value ([4]; arrested preribosomal intermediate, HA-Rpl25-Flag-ProtA purification) was “strongly enriched”, the “dominant-negative phenotype upon overexpression” value (wild-type yeast growth) was “dominant lethal” and the “dominant-negative phenotype upon overexpression” value (wild-type yeast growth; listed as Nsa2 Y90A) was “strong dominant-lethal phenotype”. For the same molecule, the “growth / viability (complementation)” value [5] was “nonviable”, the “effect of overexpression on 60S biogenesis / export” value [6] was “defect in 60S subunit export” and the “effect of overexpression on 60S biogenesis / export” value ([6]; listed as Nsa2 Y90A) was “specific block in nuclear export and formation of 60S subunits”.

B4: nsa2 Y90F: Nsa2 with tyrosine 90 mutated to phenylalanine (protein)
chain: B1 chain with Y90F
modifications: left off: MBP, N-terminal, kept
For B4, the “growth / viability (complementation)” value [5] was “normal growth”.

B5: MBP-Nsa2 Y90F (natural protein)
chain: B1 chain with Y90F
B5: binds [1].

GDALPTYLLDREQ (domain or fragment) [MBP-Nsa2 84–96 aa]: binds (HIS6-Rsa4 WD40 domain).

DALPTYLLDRE [Nsa2 peptide (85–95 aa, DALPTYLLDRE)]: binds [7].

B6: wild-type Rpl5: ribosomal protein Rpl5 (uL18), wild type (protein)
chain: MAFQKDAKSSAYSSRFQTPFRRRREGKTDYYQRKRLVTQHKAKYNTPKYRLVVRFTNKDIICQIISSTITGDVVLAAAYSHELPRYGITHGLTNWAAAYATGLLIARRTLQKLGLDETYKGVEEVEGEYELTEAVEDGPRPFKVFLDIGLQRTTTGARVFGALKGASDGGLYVPHSENRFPGWDFETEEIDPELLRSYIFGGHVSQYMEELADDDEERFSELFKGYLADDIDADSLEDIYTSAHEAIRADPAFKPTEKKFTKEQYAAESKKYRQTKLSKEERAARVAAKIAALAGQQ
B6 was tested, and the “co-purified particles / Syo1” value (pre-60S particles [8]) was “only recovered mature 60S subunits, plus Syo1”.

B7: Rsa4 Y448E (protein)
chain: T1 sequence with Y448E
B7 was tested, and the “association with pre-60S particles” value (pre-60S particles [3]) was “partly impaired in association with pre-60S particles”, the “binding to Nsa2” value (Nsa2) was “impaired binding to Nsa2 in vitro” and the “dominant-negative phenotype upon overexpression” value (wild-type yeast growth) was “less pronounced dominant-negative phenotype”. The “growth / viability (complementation)” value [9] was “blocked cell growth in vivo”.
